Experiment [1] has as its system ai5γ intron with short exons (SE RNA). Kind of experiment: Radioanalytic self-splicing assay. Format: biochemical, S. cerevisiae. The settings on record: relative to lead compound; IC50 and Ki assays. The method, boiled down:
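Internally ³²P-labelled ai5γ precursor with short exons (2 nM) self-spliced at 30 °C with a range of test compound concentrations. Buffer was 50 mM MOPS pH 7.5, 8 mM MgCl₂, 100 mM KCl. First-order splicing rates were fitted to k_obs = k_max/(1+[I]/K_i) to give K_i. Each determination was repeated 2–4 times; mean ± s.e.m.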

Experiment [2] deals with COX1 aI5γ group II intron. Kind of experiment: Analysis of splicing in S. cerevisiae by qRT-PCR. The settings on record: S. cerevisiae in YPGE, 4 h; 19 64 μg/mL, 18 32 μg/mL, 12 32 μg/mL, 3 64 μg/mL. It counts as cell-based.
Experiment [3] relates to ai5γ group II intron (D135 ribozyme). Nature of the experiment: Fluorescent D135 ribozyme cleavage assay. Format: biochemical, S. cerevisiae. The conditions noted are these: compared with the parental molecule 7.
For experiment [4], the system named is S. cerevisiae wild-type (NP40–36a) and intronless (XPM46) strains. Kind of experiment: S. cerevisiae growth assays, wild-type vs mtDNA intronless strain. It counts as cell-based. The settings on record: YPGE medium, 64 or 128 μg/mL. The method, boiled down:
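Wild-type NP40–36a and mtDNA intronless XPM46 strains were grown overnight with shaking to mid-log phase in YPGE at 30 °C. Equal cell numbers were serially diluted 1:5 and plated on YPD or YPGE. Plates held DMSO or test compound at 64 or 128 µg/mL final. Plates grew at 30 °C for 1 day (YPD), 2 days (YPGE with DMSO) or 18 days (YPGE with compound). Done twice.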

In the case of `O=C1/C(=C/c2ccc(O)c(O)c2)Oc2cc(O)cc(O)c21` [Compound 2], the “In vitro inhibitory activity in SAR (in words)” value (shortened to “In vitro inhibitory activity”) in experiment [1] is given as “inactivated”.

In the case of `O=C1/C(=C/c2cc(O)cc(O)c2)Oc2cc(O)cc(O)c21` [Compound 3], the “Splicing of COX1 aI5γ group II intron in vivo (unspliced precursor, qRT-PCR)” value (from here on “Splicing of COX1 aI5γ group II intron”) in experiment [2] was “inactive”.

Take `O=C(c1cc(O)c(O)c(O)c1)c1cc2ccccc2o1` [Compound 9]: the “Increase in in vitro potency” value in experiment [3] was determined as 2 fold.

On to `COc1ccc(CNC(=O)c2cc(O)c(O)c(O)c2)cc1OC` [Compound 10], for which the “In vitro inhibitory activity” value in experiment [1] is given as “substantial loss of activity”.

Take `CCCCNS(=O)(=O)c1ccc(-c2ccc(-c3nc(-c4cc(O)c(O)c(O)c4)cs3)cc2)cc1` [Compound 11]: in experiment [1], the “In vitro inhibitory activity” value is reported as “substantial loss of activity”.

In the case of `Cc1ccncc1-c1ccc2oc(C(=O)c3cc(O)c(O)c(O)c3)cc2c1` [Compound 12], the “Splicing of COX1 aI5γ group II intron” value in experiment [2] is on record as “inhibit splicing”.

For the molecule `CC(=O)c1ccc(-c2ccc3oc(C(=O)c4cc(O)c(O)c(O)c4)cc3c2)cc1` [Compound 18], the “Splicing of COX1 aI5γ group II intron” value in experiment [2] is “inhibit splicing”. In addition, the “Growth of intronless strain versus wild-type strain in presence of compound” value in experiment [4] was “much more resistant”.

The values are drawn from PMC6239893 (Nature chemical biology, 2018).
